The target of test [1] is T1, 5-hydroxytryptamine receptor 3A (Rattus norvegicus, UniProt P35563).
T1 sequence (P35563 whole entry): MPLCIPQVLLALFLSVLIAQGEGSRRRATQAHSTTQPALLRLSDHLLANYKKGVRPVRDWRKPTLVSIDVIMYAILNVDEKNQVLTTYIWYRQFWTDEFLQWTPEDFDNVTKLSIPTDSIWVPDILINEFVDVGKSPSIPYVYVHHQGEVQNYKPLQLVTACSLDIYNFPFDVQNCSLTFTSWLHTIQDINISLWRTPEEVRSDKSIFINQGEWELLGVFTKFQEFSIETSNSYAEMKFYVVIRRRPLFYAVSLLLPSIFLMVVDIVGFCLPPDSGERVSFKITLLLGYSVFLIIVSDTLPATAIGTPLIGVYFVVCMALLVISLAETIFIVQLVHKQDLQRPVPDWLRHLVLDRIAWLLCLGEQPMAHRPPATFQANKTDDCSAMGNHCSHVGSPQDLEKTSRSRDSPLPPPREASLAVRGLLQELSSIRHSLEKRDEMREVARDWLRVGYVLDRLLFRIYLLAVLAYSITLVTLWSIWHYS
As to the kind of experiment: Displacement of [3H]LY278584 from 5HT3 receptor in rat cortical homogenate. In general terms: Displacement assays read how much labelled ligand stays bound in the presence of the test substance.

In test [2] the target is T2, 5-hydroxytryptamine receptor 3A (Cavia porcellus) (UniProt O70212).
T2 sequence (whole entry): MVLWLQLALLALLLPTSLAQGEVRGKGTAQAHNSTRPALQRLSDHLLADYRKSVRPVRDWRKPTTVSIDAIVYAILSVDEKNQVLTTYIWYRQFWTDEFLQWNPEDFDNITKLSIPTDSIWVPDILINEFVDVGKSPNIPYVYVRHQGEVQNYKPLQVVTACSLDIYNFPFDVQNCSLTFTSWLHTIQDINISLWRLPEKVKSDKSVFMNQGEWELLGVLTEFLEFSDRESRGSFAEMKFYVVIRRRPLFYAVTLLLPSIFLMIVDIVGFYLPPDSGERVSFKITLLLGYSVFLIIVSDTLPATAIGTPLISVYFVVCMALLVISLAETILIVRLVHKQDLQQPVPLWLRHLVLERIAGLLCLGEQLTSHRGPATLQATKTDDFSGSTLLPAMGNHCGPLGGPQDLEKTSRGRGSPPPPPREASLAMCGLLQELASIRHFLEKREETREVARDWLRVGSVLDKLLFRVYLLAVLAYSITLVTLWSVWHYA
As to the kind of experiment: Agonist activity at 5HT3 receptor in voltage-stimulated guinea pig left atrium assessed as positive inotropic potency at 100 uM. It counts as functional, tissue-based. Conditions: Cardiac atrium. In a few lines: (§1)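 Guinea pig left and right atria were hung in a 15 mL bath of PSS (pH 7.4, 95% O2-5% CO2, 35 °C) with ketanserin 1 µM. The right atrium beat spontaneously; the left was paced at 1 Hz. Cumulative doses (0.1-100 µM; DMSO ≤0.3%) were added after 45-60 min stabilization. Rate or isometric force was recorded. EC50 came from Probit analysis, n≥4. Intrinsic activity was taken relative to 5-HT.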

Test [3] deals with T2, 5-hydroxytryptamine receptor 3A (Cavia porcellus). As to the kind of experiment: Agonist activity at 5HT3 receptor in spontaneously beating guinea pig right atrium assessed as positive chronotropic potency at 100 uM. Conditions: Cardiac atrium. Type of test: functional, tissue-based. In a few lines:
as §1

The target is the same in test [4]. Put plainly: Agonist activity at 5HT3 receptor in guinea pig thoracic aorta assessed as positive contractility potency at 100 uM. It counts as functional, tissue-based. In a few lines:
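Guinea pig aortic helicoidal strips in PSS at 35 °C, aerated, under 1 g resting force, washed every 20 min for 1 h. Compounds added cumulatively 0.1-100 µM (DMSO vehicle); isometric contraction recorded.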

In test [5] the target is T3, 5-hydroxytryptamine receptor 3A (Cavia porcellus, UniProt O70212).
T3 sequence (O70212 whole entry): T2 sequence (whole entry)
As to the kind of experiment: Antagonist activity at 5HT3 receptor in spontaneously beating guinea pig right atrium assessed as inhibition of serotonin-induced maximum response by noncompetitive binding assay. It counts as tissue-based, Cardiac atrium. In a few lines: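 Spontaneously beating guinea pig right atrium; 5-HT concentration-response curves (0.001-1.0 µM) before and after 30 min antagonist exposure at three concentrations. IC50 is inhibition of 50% of maximal 5-HT response, Probit analysis, n = 4-6.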

Test [6] deals with 5-hydroxytryptamine receptor 2A (Rattus norvegicus, UniProt P14842). As to the kind of experiment: Displacement of [3H]ketanserin from 5HT2A receptor in rat cortex.
Chain of 5-hydroxytryptamine receptor 2A (P14842 whole entry): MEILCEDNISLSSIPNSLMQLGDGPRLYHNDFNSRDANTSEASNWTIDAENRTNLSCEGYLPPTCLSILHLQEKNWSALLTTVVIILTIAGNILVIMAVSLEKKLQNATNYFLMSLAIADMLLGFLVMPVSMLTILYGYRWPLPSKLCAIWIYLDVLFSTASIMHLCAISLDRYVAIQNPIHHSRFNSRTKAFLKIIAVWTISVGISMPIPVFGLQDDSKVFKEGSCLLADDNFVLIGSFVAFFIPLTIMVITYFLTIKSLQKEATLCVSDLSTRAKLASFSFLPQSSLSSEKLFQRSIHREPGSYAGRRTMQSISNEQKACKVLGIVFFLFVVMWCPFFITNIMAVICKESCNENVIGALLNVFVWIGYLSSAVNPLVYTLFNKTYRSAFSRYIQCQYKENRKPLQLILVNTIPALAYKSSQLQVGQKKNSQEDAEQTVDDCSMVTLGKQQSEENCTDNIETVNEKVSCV
The target in test [7] is T2, 5-hydroxytryptamine receptor 3A (Cavia porcellus). As to the kind of experiment: Intrinsic activity at 5HT3 receptor in spontaneously beating guinea pig right atrium assessed as positive chronotropic potency relative to serotonin. Conditions: Cardiac atrium. In a few lines:
as §1

Test [8] deals with T4, 5-hydroxytryptamine receptor 1A (Rattus norvegicus, UniProt P19327).
T4 sequence (P19327 whole entry): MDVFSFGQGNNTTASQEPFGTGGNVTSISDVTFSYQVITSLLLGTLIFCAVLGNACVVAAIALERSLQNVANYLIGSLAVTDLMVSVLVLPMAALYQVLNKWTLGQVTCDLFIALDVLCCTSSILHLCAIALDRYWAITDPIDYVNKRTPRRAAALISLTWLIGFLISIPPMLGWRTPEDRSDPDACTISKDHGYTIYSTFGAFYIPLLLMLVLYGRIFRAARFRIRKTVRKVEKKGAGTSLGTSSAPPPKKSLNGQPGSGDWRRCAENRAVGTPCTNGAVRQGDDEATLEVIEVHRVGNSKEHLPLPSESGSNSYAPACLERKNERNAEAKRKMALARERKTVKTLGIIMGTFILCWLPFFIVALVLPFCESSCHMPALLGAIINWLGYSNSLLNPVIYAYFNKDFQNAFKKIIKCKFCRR
Put plainly: Displacement of [3H]8-OHDPAT from 5HT1A receptor in rat hippocampus. Type of test: tissue-based.

Test [9] has as its system Rattus norvegicus. Put plainly: Antagonist activity at 5HT3 receptor in iv dosed urethane-anesthetized Sprague-Dawley rat assessed as inhibition of 1-phenylbiguanide-induced bradycardia administered 5 mins before 1-phenylbiguanide challenge measured after 5 to 30 mins post-treatment by von Bezold-Jarisch reflex test. It counts as functional. Conditions: for ED50: read-out: ID50 (the source's name).

Test [10] concerns the target 5-hydroxytryptamine receptor 4 (Cavia porcellus, UniProt O70528). Put plainly: Displacement of [3H]GR-113808 from 5HT4 receptor in guinea pig striatum.
The target of test [11] is T2, 5-hydroxytryptamine receptor 3A (Cavia porcellus). Put plainly: Agonist activity at 5HT3 receptor in spontaneously beating guinea pig right atrium assessed as positive chronotropic potency. Type of test: functional, tissue-based. Conditions: Cardiac atrium. In a few lines:
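Isolated guinea pig atria in PSS (Tyrode) with ketanserin 1 µM, 95% O2-5% CO2, pH 7.4, 35 °C. Right atrium beating spontaneously (rate); left atrium paced 1 Hz, 0.6-0.8 ms pulses near 50% threshold (force). Isometric recording after 45-60 min stabilization.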

For test [12], the target named is D(1A) dopamine receptor (Rattus norvegicus, UniProt P18901). As to the kind of experiment: Displacement of [3H]SCH-23390 from dopamine D1 receptor in rat striatum.
Chain of D(1A) dopamine receptor (P18901 whole entry): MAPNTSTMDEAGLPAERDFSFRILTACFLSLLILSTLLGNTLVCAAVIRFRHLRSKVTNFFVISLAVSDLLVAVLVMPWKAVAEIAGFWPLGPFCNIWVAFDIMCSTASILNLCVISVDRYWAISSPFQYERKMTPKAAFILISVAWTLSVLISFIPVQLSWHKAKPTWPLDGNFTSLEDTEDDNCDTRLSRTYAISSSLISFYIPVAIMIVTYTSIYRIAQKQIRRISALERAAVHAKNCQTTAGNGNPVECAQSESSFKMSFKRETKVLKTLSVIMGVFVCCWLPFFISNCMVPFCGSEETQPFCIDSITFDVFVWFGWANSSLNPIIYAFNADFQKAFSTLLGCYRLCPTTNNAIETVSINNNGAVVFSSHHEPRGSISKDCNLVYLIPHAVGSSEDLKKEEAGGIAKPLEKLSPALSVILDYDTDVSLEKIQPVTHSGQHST
The target of test [13] is Muscarinic acetylcholine receptor. Put plainly: Displacement of [3H]QNB from muscarinic receptor in rat cortex.
The target in test [14] is D(2) dopamine receptor (Rattus norvegicus, UniProt P61169). As to the kind of experiment: Displacement of [3H]spiperone from dopamine D2 receptor in rat striatum.
Chain of D(2) dopamine receptor (P61169 whole entry): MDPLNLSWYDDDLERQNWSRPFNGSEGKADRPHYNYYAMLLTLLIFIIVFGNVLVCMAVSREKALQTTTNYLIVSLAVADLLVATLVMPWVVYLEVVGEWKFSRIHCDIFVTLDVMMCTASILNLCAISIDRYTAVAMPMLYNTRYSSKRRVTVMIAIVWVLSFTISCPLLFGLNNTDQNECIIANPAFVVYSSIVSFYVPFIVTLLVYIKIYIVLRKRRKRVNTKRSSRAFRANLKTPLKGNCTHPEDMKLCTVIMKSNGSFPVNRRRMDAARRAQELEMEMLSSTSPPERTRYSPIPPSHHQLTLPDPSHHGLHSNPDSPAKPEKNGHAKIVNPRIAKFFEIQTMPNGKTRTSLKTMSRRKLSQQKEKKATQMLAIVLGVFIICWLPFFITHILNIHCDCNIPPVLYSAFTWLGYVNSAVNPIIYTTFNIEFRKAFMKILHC
In test [15] the target is T1, 5-hydroxytryptamine receptor 3A. As to the kind of experiment: Displacement of [3H]zacopride from 5HT3 receptor in rat cortex.

Activity calls are given as the source filed them.

Usually Ki stands for the dissociation constant of the complex between target and ligand, obtained from inhibition or displacement. A low value points to tighter binding. One may read the IC50 as the concentration that inhibits the measured activity by half.

Chain of 5-hydroxytryptamine receptor 4 (O70528 whole entry): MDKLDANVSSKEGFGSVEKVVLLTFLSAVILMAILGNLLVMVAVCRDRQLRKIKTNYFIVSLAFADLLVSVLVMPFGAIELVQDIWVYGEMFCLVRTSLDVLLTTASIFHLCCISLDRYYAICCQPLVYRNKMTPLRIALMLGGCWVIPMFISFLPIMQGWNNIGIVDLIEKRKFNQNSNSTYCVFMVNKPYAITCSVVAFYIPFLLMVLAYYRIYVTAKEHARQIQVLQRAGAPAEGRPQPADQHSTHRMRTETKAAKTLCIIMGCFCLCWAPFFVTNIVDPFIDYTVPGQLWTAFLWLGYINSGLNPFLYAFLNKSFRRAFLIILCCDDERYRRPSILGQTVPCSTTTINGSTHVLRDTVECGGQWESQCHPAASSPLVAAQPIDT

In turn, `Fc1ccc2c(c1)nc(N1CCN(Cc3nnc[nH]3)CC1)c1cccn12` yielded a Ki in test [1] of 3.4 nM. For the same compound, the pD2 entry in test [2], in [3] and in test [4] was “inactive” throughout. In addition, the IC50 in test [5] was 8510 nM.

Consider `O=c1[nH]nc(CN2CCN(c3nc4cc(F)ccc4n4cccc34)CC2)o1`, for which, in [1], the Ki amounted to 127 nM.

`Cc1cccc2nc(N3CCN(C(CO)c4ccccc4)CC3)c3cccn3c12` (centres undefined) displayed an inhibition constant Ki in test [1] of 79 nM.

Compound `Cc1cccc2nc(N3CCN(C(C(=O)O)c4ccccc4)CC3)c3cccn3c12` (centres undefined) registered a Ki in [1] of 44 nM. Compared with the last compound, the Ki is about 1.8-fold lower.

Turning to `Cc1cccc2nc(N3CCN(CC(=O)NO)CC3)c3cccn3c12`, the Ki in test [1] stood at 3 nM. Compared with the last compound, the Ki is about 15-fold lower.

Regarding `CN1CCN(c2nc3cc(F)ccc3n3cccc23)CC1`, the inhibition constant (Ki) in test [1] was 0.8 nM; in test [6], 124 nM; in test [8] it was 138 nM; in [10], over 10000 nM. In addition, the Intrinsic activity in [7] was determined as 0.6. The ID50 result in test [9] is “Dose-dependent effect”. In test [9], the ED50 was 0.6 mg/kg. The pD2 result in test [2] and in test [4] was “inactive” in each case. In [11], the pD2 is 6.79.

The compound `O=c1[nH]nc(CN2CCN(c3nc4cc(F)ccc4n4cccc34)CC2)[nH]1` yielded an inhibition constant (Ki) in [1] of 17 nM.

For `O=C(O)CN1CCN(c2ccc3ccccc3n2)CC1`, the Ki in test [1] was 11.2 nM; in test [12], over 10000 nM; in test [6], over 10000 nM; in test [13] it was over 10000 nM; in test [8] it was over 10000 nM; in test [10], 5750 nM. Also, the affinity in test [14], expressed as Ki, was 919 nM.

As for `CN1CCN(c2nc3cc(O)ccc3n3cccc23)CC1`, the Ki in test [15] turned out to be 0.7 nM.

`NC(CO)C(=O)N1CCN(c2nc3cc(F)ccc3n3cccc23)CC1` (single isomer, unassigned): affinity in test [1] was put at a Ki of 237 nM.

With `Fc1ccc2c(c1)nc(N1CCN(Cc3ccccc3)CC1)c1cccn12`, the Ki in test [15] is 13 nM.

Turning to `Fc1ccc2c(c1)nc(N1CCN(Cc3nnn[nH]3)CC1)c1cccn12`, the Ki in [1] worked out at 65 nM.

As to `O=C(O)CN1CCN(c2nc3cc(O)ccc3n3cccc23)CC1`, in test [1], the affinity, expressed as Ki, was 2.1 nM.

Take `Cc1cccc2nc(N3CCN(C)CC3)c3cccn3c12`: the Ki in [8] is over 10000 nM; in test [15] it was 0.8 nM.

On to `c1ccc2nc(N3CCNCC3)ccc2c1` [QUIPAZINE], for which the Ki in [1] is 0.96 nM; in [10], over 10000 nM.

As to `O=C(CN1CCN(c2nc3cc(F)ccc3n3cccc23)CC1)NO`, in test [1], the affinity, expressed as Ki, was 2.2 nM. In addition, the ED50 in [9] was 0.05 mg/kg.

In turn, `CS(=O)(=O)NC(=O)CN1CCN(c2nc3cc(F)ccc3n3cccc23)CC1` returned a Ki in [1] of 246 nM.

Source of the values: ChEMBL document CHEMBL1136924 (J Med Chem, 2009).
